Test results reported in ChEMBL document CHEMBL3272083, “Antiinflammatory and analgesic diastereoisomeric derivatives of indan-5-acetic acid” (J Med Chem, 1978).

Assays:
Rattus norvegicus [1] = assay: Antiinflammatory activity in po dosed rat assessed as inhibition of carrageenan-induced edema administered in 1% w/v arabic gum; type: functional
Procedure, shortened: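 Given orally in 1% w/v arabic gum vehicle. Read-out was carrageenan-induced edema. ED50 and 95% confidence limits were derived by Bliss's method.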

Rattus norvegicus [2] = assay: Analgesic activity in po dosed rat assessed as inhibition of phenylbenzoquinone-induced writhing administered in 1% w/v arabic gum; type: functional
Procedure, shortened: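 Oral dosing in 1% w/v arabic gum vehicle. Read-out was antagonism of writhing produced by phenylbenzoquinone. ED50 with 95% confidence limits was calculated by Bliss's method.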

Rattus norvegicus [3] = assay: (§1) Gastrointestinal toxicity in po dosed rat assessed as ulcerogenic activity after 6 hrs administered in 1% w/v arabic gum; type: organism-based; details: in vivo, 6 h
Procedure, shortened: (§2)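 Fasted rats dosed orally, compound suspended in 1% w/v arabic gum. Stomachs examined 6 h after dosing; gastric ulcer intensity graded on a 0–3 scale. The 50% ulcerogenic dose (UD50) was read graphically.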

[4] = as §1; type: organism-based; details: in vivo, read-out: UD50; procedure, shortened: as §2
[5] = Rattus norvegicus, po, read-out: ED50

| Compound | ED50 (Rattus norvegicus [1]) | ED50 (Rattus norvegicus [2]) | UD50 (Rattus norvegicus [3]) | ED50 (Rattus norvegicus [1]; [5]) | ED50 (Rattus norvegicus [2]; [5]) | TD50 at 6 h [4] |
| --- | --- | --- | --- | --- | --- | --- |
| CC(C(=O)O)c1ccc2c(c1)CC(C(C)C)C2 (single isomer, unassigned; (-)) [ISOPROFEN] | 32 mg/kg | 17 mg/kg | 87 mg/kg |  |  |  |
| CCC1Cc2ccc(CC(=O)O)cc2C1 (racemic) |  |  |  | > 256 mg/kg | 104 mg/kg | 125 mg/kg |
| CC(C(=O)O)c1ccc2c(c1)CC(C(C)C)C2 (racemic) [ISOPROFEN] |  |  |  | 29 mg/kg | 9 mg/kg | 62 mg/kg |
| CCC1Cc2ccc(C(C)C(=O)O)cc2C1 (racemic) |  |  |  | 36 mg/kg | 6 mg/kg | 65 mg/kg |
| CC(C)Cc1ccc(C(C)C(=O)O)cc1 (centres undefined) [IBUPROFEN] |  |  |  | 44 mg/kg | 17 mg/kg | 40 mg/kg |
| CC(C)C1Cc2ccc(CC(=O)O)cc2C1 (racemic) |  |  |  | 155 mg/kg | 57 mg/kg | 335 mg/kg |
| CC1Cc2ccc(C(C)C(=O)[O-])cc2C1.[Na+] (racemic) |  |  |  |  | 24 mg/kg |  |
| CC(C)[C@@H]1Cc2ccc([C@H](C)C(=O)O)cc2C1 |  |  |  |  | 9 mg/kg |  |
| CC(C(=O)O)c1ccc2c(c1)CC(C(C)C)C2 (single isomer, unassigned; (+)) [ISOPROFEN] | 24 mg/kg | 10 mg/kg | 46 mg/kg |  |  |  |
| CC1Cc2ccc(CC(=O)O)cc2C1 (racemic) |  |  |  |  | 175 mg/kg |  |
